Laboratory results as given in ChEMBL document CHEMBL4406880, “Design, synthesis, and bioactivity of dihydropyrimidine derivatives as kinesin spindle protein inhibitors” (Bioorg Med Chem, 2019).

Columns and labels:
Format in all cases: functional
UACC-62 = assay: Growth inhibition of human UACC62 cells assessed as growth percentage at 10 uM incubated for 48 hrs by sulforhodamine B assay relative to control; conditions: UACC-62, 48 h, read-out: Activity
Summary of the method: (§1)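 NCI-60 single-dose screen. Cells were grown in RPMI 1640 with 5% FBS and 2 mM L-glutamine and plated at 5,000–40,000 cells/well. After an overnight preincubation at 37 °C in 5% CO2, compound was added at a final 10 µM from a DMSO stock, with DMSO/PBS controls. After 48 h, cells were TCA-fixed and stained with 0.4% SRB, and absorbance was read at 515 nm. Growth is given as a percentage of untreated control.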

HT-29 = assay: Growth inhibition of human HT-29 cells assessed as growth percentage at 10 uM incubated for 48 hrs by sulforhodamine B assay relative to control; conditions: HT-29, 48 h, read-out: Activity
Summary of the method: (§2)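 NCI-60 one-dose screen. Cells in RPMI 1640 with 5% FBS and 2 mM L-glutamine, seeded at 5,000–40,000 cells/well according to doubling time, and preincubated overnight at 37 °C, 5% CO2. A time-zero plate was TCA-fixed at drug addition. Compound from DMSO stock, final 10 µM, 48 h; DMSO vehicle controls. Fixation with TCA, 10% final (16% for suspension cells). SRB stain, Tris solubilization, A515. Result given as % growth versus untreated cells.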

KM12 = assay: Growth inhibition of human KM12 cells assessed as growth percentage at 10 uM incubated for 48 hrs by sulforhodamine B assay relative to control; conditions: KM12, 48 h, read-out: Activity; summary of the method: as §2
SK-MEL-28 = assay: Growth inhibition of human SK-MEL-28 cells assessed as growth percentage at 10 uM incubated for 48 hrs by sulforhodamine B assay relative to control; conditions: SK-MEL-28, 48 h, read-out: Activity; summary of the method: as §1
NCI/ADR-RES = assay: Growth inhibition of human NCI/ADR-RES cells assessed as growth percentage at 10 uM incubated for 48 hrs by sulforhodamine B assay relative to control; conditions: read-out: Activity; summary of the method: as §2
DU-145 = assay: Growth inhibition of human DU145 cells assessed as growth percentage at 10 uM incubated for 48 hrs by sulforhodamine B assay relative to control; conditions: DU-145, 48 h, read-out: Activity
Summary of the method: (§3)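 NCI-60 one-dose screen: cells in RPMI 1640 with 5% FBS and 2 mM L-glutamine, plated at 5,000–40,000 cells/well and preincubated 24 h at 37 °C, 5% CO2. Compound is added from a DMSO stock to a final 10 µM and incubated 48 h. Cells are TCA-fixed and stained with sulforhodamine B, read at 515 nm. Output is % growth versus untreated control, with a time-zero plate.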

RXF 393 = assay: Growth inhibition of human RXF393 cells assessed as growth percentage at 10 uM incubated for 48 hrs by sulforhodamine B assay relative to control; conditions: RXF 393, 48 h, read-out: Activity; summary of the method: as §1
COLO 205 = assay: Growth inhibition of human COLO205 cells assessed as growth percentage at 10 uM incubated for 48 hrs by sulforhodamine B assay relative to control; conditions: COLO 205, 48 h, read-out: Activity; summary of the method: as §3
UACC-257 = assay: Growth inhibition of human UACC257 cells assessed as growth percentage at 10 uM incubated for 48 hrs by sulforhodamine B assay relative to control; conditions: UACC-257, 48 h, read-out: Activity; summary of the method: as §1
A549 = assay: Growth inhibition of human A549/ATCC cells assessed as growth percentage at 10 uM incubated for 48 hrs by sulforhodamine B assay relative to control; conditions: A549, 48 h, read-out: Activity; summary of the method: as §3
HCT-15 = assay: Growth inhibition of human HCT15 cells assessed as growth percentage at 10 uM incubated for 48 hrs by sulforhodamine B assay relative to control; conditions: HCT-15, 48 h, read-out: Activity; summary of the method: as §3
OVCAR-3 = assay: Growth inhibition of human OVCAR3 cells assessed as growth percentage at 10 uM incubated for 48 hrs by sulforhodamine B assay relative to control; conditions: OVCAR-3, 48 h, read-out: Activity; summary of the method: as §2
LOX IMVI = assay: Growth inhibition of human LOXIMVI cells assessed as growth percentage at 10 uM incubated for 48 hrs by sulforhodamine B assay relative to control; conditions: read-out: Activity; summary of the method: as §2
SF-295 = assay: Growth inhibition of human SF295 cells assessed as growth percentage at 10 uM incubated for 48 hrs by sulforhodamine B assay relative to control; conditions: SF-295, 48 h, read-out: Activity; summary of the method: as §1
MDA-MB-231 = assay: Growth inhibition of human MDA-MB-231 cells assessed as growth percentage at 10 uM incubated for 48 hrs by sulforhodamine B assay relative to control; conditions: MDA-MB-231, 48 h, read-out: Activity; summary of the method: as §2
U-251 = assay: Growth inhibition of human U251 cells assessed as growth percentage at 10 uM incubated for 48 hrs by sulforhodamine B assay relative to control; conditions: U-251, 48 h, read-out: Activity; summary of the method: as §1
K562 = assay: Growth inhibition of human K562 cells assessed as growth percentage at 10 uM incubated for 48 hrs by sulforhodamine B assay relative to control; conditions: K562, 48 h, read-out: Activity; summary of the method: as §2
HL-60(TB) = assay: Growth inhibition of human HL-60(TB) cells assessed as growth percentage at 10 uM incubated for 48 hrs by sulforhodamine B assay relative to control; conditions: HL-60, 48 h, read-out: Activity
Summary of the method: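 NCI-60 single-dose screen. Cells in RPMI 1640 with 5% FBS and 2 mM L-glutamine are plated at 5,000–40,000 cells/well and preincubated overnight at 37 °C, 5% CO2. Compound is added from a DMSO stock at 10 µM final for 48 h. Cells are TCA-fixed (suspension cells 16% final) and stained with SRB. Absorbance is read at 515 nm, and percentage growth is calculated against untreated controls with a time-zero plate.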

HCT-116 = assay: Growth inhibition of human HCT116 cells assessed as growth percentage at 10 uM incubated for 48 hrs by sulforhodamine B assay relative to control; conditions: HCT-116, 48 h, read-out: Activity; summary of the method: as §3
SN12C = assay: Growth inhibition of human SN12C cells assessed as growth percentage at 10 uM incubated for 48 hrs by sulforhodamine B assay relative to control; conditions: read-out: Activity; summary of the method: as §1
SW-620 = assay: Growth inhibition of human SW620 cells assessed as growth percentage at 10 uM incubated for 48 hrs by sulforhodamine B assay relative to control; conditions: SW-620, 48 h, read-out: Activity; summary of the method: as §1
HCC 2998 = assay: Growth inhibition of human HCC2998 cells assessed as growth percentage at 10 uM incubated for 48 hrs by sulforhodamine B assay relative to control; conditions: HCC 2998, 48 h, read-out: Activity; summary of the method: as §3
SK-MEL-5 = assay: Growth inhibition of human SK-MEL-5 cells assessed as growth percentage at 10 uM incubated for 48 hrs by sulforhodamine B assay relative to control; conditions: SK-MEL-5, 48 h, read-out: Activity; summary of the method: as §1
OVCAR-8 = assay: Growth inhibition of human OVCAR8 cells assessed as growth percentage at 10 uM incubated for 48 hrs by sulforhodamine B assay relative to control; conditions: OVCAR-8, 48 h, read-out: Activity; summary of the method: as §1

SMILES | growth at 10 µM (UACC-62) [%] | growth at 10 µM (HT-29) [%] | growth at 10 µM (KM12) [%] | growth at 10 µM (SK-MEL-28) [%] | growth at 10 µM (NCI/ADR-RES) [%] | growth at 10 µM (DU-145) [%] | growth at 10 µM (RXF 393) [%] | growth at 10 µM (COLO 205) [%] | growth at 10 µM (UACC-257) [%] | growth at 10 µM (A549) [%] | growth at 10 µM (HCT-15) [%] | growth at 10 µM (OVCAR-3) [%] | growth at 10 µM (LOX IMVI) [%] | growth at 10 µM (SF-295) [%] | growth at 10 µM (MDA-MB-231) [%] | growth at 10 µM (U-251) [%] | growth at 10 µM (K562) [%] | growth at 10 µM (HL-60(TB)) [%] | growth at 10 µM (HCT-116) [%] | growth at 10 µM (SN12C) [%] | other results
CC(=O)N1C(=S)NC(C)=C(C(=O)OC(C)C)C1c1ccc2c(c1)OCO2 (racemic) | 95.6 | 105 | 99.7 | 111 | 103 | 104 | 111 | 99.5 | 104 | 99.4 | 99.3 | 109 | 98.8 | 99.4 | 88.9 | 92.6 | 83.2 | 99.3 | 93.8 | 93.1 | growth at 10 µM (SW-620): 102%; growth at 10 µM (HCC 2998): 110%; growth at 10 µM (SK-MEL-5): 100%; growth at 10 µM (OVCAR-8): 96.4%
COCCOC(=O)C1=C(C)NC(=S)N(C(C)=O)C1c1ccc2c(c1)OCO2 (racemic) | 98.2 | 106 | 95.9 | 106 | 99.8 | 106 | 111 | 100 | 95.3 | 99.2 | 103 | 101 | 97.2 | 98.5 | 97.8 | 94.8 | 94.3 | 97.8 | 103 | 96.7 | growth at 10 µM (SW-620): 100%; growth at 10 µM (HCC 2998): 113%; growth at 10 µM (SK-MEL-5): 104%; growth at 10 µM (OVCAR-8): 99.3%
CC1=C(C(=O)OCC(C)C)C(c2ccc3c(c2)OCO3)NC(=S)N1 (racemic) | 90.3 | 106 | 99.1 | 119 | 96.7 | 109 | 100 | 123 | 95.6 | 99 | 100 | 109 | 96.3 | 104 | 118 | 97.4 | 90.7 | 101 | 101 | 106 | growth at 10 µM (SW-620): 115%; growth at 10 µM (HCC 2998): 112%; growth at 10 µM (SK-MEL-5): 92.5%; growth at 10 µM (OVCAR-8): 102%
CC1=C(C(=O)OC(C)C)C(c2ccc3c(c2)OCO3)NC(=S)N1 (racemic) | 85.2 | 103 | 108 | 106 | 101 | 109 | 106 | 123 | 100 | 104 | 100 | 121 | 97.3 | 95.8 | 101 | 102 | 107 | 105 | 95.6 | 105 | growth at 10 µM (SW-620): 107%; growth at 10 µM (HCC 2998): 115%; growth at 10 µM (SK-MEL-5): 98.5%; growth at 10 µM (OVCAR-8): 102%
CC(=O)C1=C(C)NC(=O)NC1c1ccc2c(c1)OCO2 (racemic) | 98.9 | 104 | 110 | 115 | 106 | 118 | 95.2 | 104 | 107 | 103 | 106 | 115 | 96.4 | 106 | 102 | 100 | 104 | 98.6 | 108 | 102 | growth at 10 µM (SW-620): 104%; growth at 10 µM (HCC 2998): 107%; growth at 10 µM (SK-MEL-5): 100%; growth at 10 µM (OVCAR-8): 103%
